Assay outcomes (PubChem BioAssay)
In the library only some 1.6% were active in any assay of this set; here they are far more common.
Dynein cargo inh: inhibitors of GR-EGFP nuclear translocation, primary screen, dynein cargo transport inhibitor project, imaging, high-content, 3617.4 mouse cells; test concentration mostly 20 µM; stimulated with dexamethasone, 1 µM; hits give low values; z-score, hits read low; 220,000 compounds, 0.47% hits; AID 1381, 2008;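 active means plate z-score of nuclear minus cytoplasmic receptor signal below a set negative limit, without overly bright fluorescence or cell loss, cut at about -3.5 in these data, passing the limit was not always enough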;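 further: z-score of nuclear minus cytoplasmic ring GR-EGFP intensity difference per well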
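medium = tetracycline-free induction medium containing charcoal-stripped FBS | probe or stimulus = dexamethasone, 1.0 µM final | timing = 48 h induction, then 1 h compound, then 30 min agonist, 37 °C | detection = automated 10x imaging of fixed Hoechst-stained cells | read-out basis = nuclear versus cytoplasmic GR-EGFP signal, averaged per well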
Beta2AR agonist: beta2AR agonists driving receptor internalization, primary screen, cell-based, FAP fluorogen, flow cytometry; AID 504454, 2011; Beta-2 adrenergic receptor (Homo sapiens), P07550; 340,000 compounds, 0.43% hits; Am2.2-beta2AR cells; response, % (concentration not given with the values);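 active means response above a set limit, near 3 SD of response in nonfluorescent compounds, cut at about 42% in these data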
TLR9-MyD88 block: inhibitors of TLR9-MyD88 association in cells, primary screen, cell-based, CHO, BLA complementation, fluorescence. 340,000 compounds, 0.21% hits. Toll-like receptor 9 (Homo sapiens) + Myeloid differentiation primary response protein …. CCF4 FRET ratio. inhibition, % at 4.98 µM;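 active means inhibition above the mean over all tested compounds plus 3 SD, cut at about 21% in these data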;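 further: 0% = DMSO only wells and 100% = clavulanate BLA inhibitor control wells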
TLR4 MyD88 comp: inhibitors of TLR4-MyD88 association in cells, primary screen, cell-based, HeLa CL3-4, BLA complementation, FRET ratio; 200,000 compounds, 0.18% hits; Toll-like receptor 4 (Homo sapiens) + Myeloid differentiation primary response protein …; HeLa CL3-4 TLR4/MyD88 BLA complementation; inhibition, % at 8.4 µM; in the data active means inhibition above about 25%;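 further: 0% = vehicle and 100% = reference inhibitor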
ABHD5 PLIN5 PPI: ABHD5-PLIN5 interaction inhibitors, primary screen, cell lysate, split luciferase complementation, luminescence; Perilipin-5 (Homo sapiens) + 1-acylglycerol-3-phosphate O-acyltransferase ABHD5 (Homo …; Split G. princeps luciferase complementation, 4 h; inhibition, % at 4 µM; 360,000 compounds, 0.78% hits;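 active means inhibition above the mean inhibition across every tested compound plus 3 SD, cut at about 22% in these data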;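 further: 0% = DMSO only wells and the 100% control is not disclosed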
NOD2-RIPK2 inh: NOD2-RIPK2 binding disruptors in cells, primary screen, fluorescence, CHO cells, BLA complementation | Receptor-interacting serine/threonine-protein kinase 2 (Homo sapiens), O43353 | CCF4 ratio | inhibition, % at 4.98 µM | 360,000 compounds, 0.38% hits | AID 624267, 2012; in the data active means inhibition above about 21%;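 further: 0% = vehicle only and 100% = reference blocker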
Target sequence (O43353 whole entry, looked up): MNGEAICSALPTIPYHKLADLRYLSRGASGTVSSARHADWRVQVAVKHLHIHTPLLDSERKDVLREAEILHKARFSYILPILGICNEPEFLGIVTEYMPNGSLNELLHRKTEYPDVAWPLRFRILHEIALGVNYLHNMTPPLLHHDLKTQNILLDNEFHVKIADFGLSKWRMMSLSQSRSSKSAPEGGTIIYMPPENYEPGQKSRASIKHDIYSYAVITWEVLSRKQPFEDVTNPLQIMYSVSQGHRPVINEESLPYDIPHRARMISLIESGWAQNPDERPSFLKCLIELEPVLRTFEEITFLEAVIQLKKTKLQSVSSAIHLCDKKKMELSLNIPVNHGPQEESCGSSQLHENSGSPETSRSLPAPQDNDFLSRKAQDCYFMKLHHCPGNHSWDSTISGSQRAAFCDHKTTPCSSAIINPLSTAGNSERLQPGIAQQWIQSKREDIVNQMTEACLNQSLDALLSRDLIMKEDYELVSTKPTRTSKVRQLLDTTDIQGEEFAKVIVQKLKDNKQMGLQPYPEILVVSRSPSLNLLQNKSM
ABHD5 PLIN5 conf: ABHD5-PLIN5 interaction inhibitors, confirmation, biochemical, luminescence; shares compounds with ABHD5 PLIN5 PPI; inhibition, % at 4 µM; 2,200 compounds, 67% hits; in the data active means inhibition above about 23%;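 further: 0% = DMSO vehicle wells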
HNF4 split-luc: HNF4 dimerization inhibitors, counter-screen for ABHD5-PLIN5 interaction inhibitor project, biochemical, split-luciferase complementation, luminescence. shares compounds with ABHD5 PLIN5 PPI. inhibition, % at 4 µM. 2,200 compounds, 77% hits. AID 651674, 2012;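 active means mean inhibition across replicate wells exceeding the computed hit threshold, cut at about 13% in these data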;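 further: light from luciferase halves that rejoin when HNF4 fusion proteins dimerize; 0% = DMSO only wells and the 100% control is not given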
* = called active by the depositor.

For CC(=O)C1=NN(c2ccccc2)C(c2ccc3c(c2)OCO3)N1c1ccc(N2CCOCC2)cc1 (configuration not stated) the results were Dynein cargo inh -0.287, Beta2AR agonist 3.0, TLR9-MyD88 block 0.1, TLR4 MyD88 comp -6.2, ABHD5 PLIN5 PPI -2.9 and NOD2-RIPK2 inh 6.7.
Screening NC(=O)C1=C[C@H](c2coc3ccccc3c2=O)C[C@H](OCCCCO)O1 returned Dynein cargo inh -0.592, Beta2AR agonist -0.9, TLR9-MyD88 block 1.4, TLR4 MyD88 comp 6.0, ABHD5 PLIN5 PPI 23.3*, NOD2-RIPK2 inh -6.1, ABHD5 PLIN5 conf 2.0 and HNF4 split-luc 6.2.
For Cc1cccc(N(Cc2cc(=O)[nH]c3ccccc23)C(=O)CCl)c1 the results were Beta2AR agonist 0.2, TLR9-MyD88 block -2.0, ABHD5 PLIN5 PPI 8.5 and NOD2-RIPK2 inh -7.2.
CN1C/C(=C\c2ccc(N3CCOCC3)cc2)C(=O)/C(=C/c2ccc(N3CCOCC3)cc2)C1 was read as Dynein cargo inh -3.41, Beta2AR agonist 14.4, TLR9-MyD88 block 5.5, TLR4 MyD88 comp 1.7, ABHD5 PLIN5 PPI 29.8*, NOD2-RIPK2 inh 5.3, ABHD5 PLIN5 conf 53.2* and HNF4 split-luc 42.0*.
Cc1cccc(C(=O)Nc2cccc(C(=O)N/N=C/c3ccncc3)c2)c1 was read as Dynein cargo inh 1.4, Beta2AR agonist 1.7, TLR9-MyD88 block 0.4, TLR4 MyD88 comp -1.2, ABHD5 PLIN5 PPI 2.4 and NOD2-RIPK2 inh 2.5.
For O=C(CCCN1C(=O)S/C(=C\C=C\c2ccccc2)C1=O)Nc1ccc(C(=O)O)cc1 the results were Beta2AR agonist -0.4, TLR9-MyD88 block -3.4, ABHD5 PLIN5 PPI 34.2*, NOD2-RIPK2 inh -2.9, ABHD5 PLIN5 conf 19.0 and HNF4 split-luc 19.5*.
For O=S(=O)(c1c(F)cccc1F)N1CCN(Cc2c(O)ccc3ccccc23)CC1 the results were Beta2AR agonist -6.1, TLR9-MyD88 block 2.3, ABHD5 PLIN5 PPI 26.6*, NOD2-RIPK2 inh 6.0, ABHD5 PLIN5 conf 43.1* and HNF4 split-luc 77.4*.
Screening C#CC[N+](C)(C)CCCCCCCCCCCC returned Dynein cargo inh 0.277, Beta2AR agonist 0.5, TLR9-MyD88 block -1.3, TLR4 MyD88 comp 7.4, ABHD5 PLIN5 PPI 23.3*, NOD2-RIPK2 inh -2.3, ABHD5 PLIN5 conf 16.2 and HNF4 split-luc 5.6.
Screening COc1ccc(CN2CCN(C(=O)c3cccnc3)CC2)cc1Br returned Dynein cargo inh -0.5, Beta2AR agonist -0.7, TLR9-MyD88 block 10.5, TLR4 MyD88 comp -4.7, ABHD5 PLIN5 PPI 1.3 and NOD2-RIPK2 inh -6.5.
Screening OC(c1cc(F)cc(Cl)c1)c1ncc(-c2cccc(C(F)(F)F)c2)[nH]1 (configuration not stated) returned ABHD5 PLIN5 PPI -22.6 and NOD2-RIPK2 inh 0.8.
`CCCCCNC(=O)C(c1ccc(C(F)(F)F)cc1)n1c(=O)c(-c2ccco2)nc2ccccc21` (configuration not stated) gave ABHD5 PLIN5 PPI 83.0*, NOD2-RIPK2 inh -15.8, ABHD5 PLIN5 conf 46.6* and HNF4 split-luc 5.5.
CCN(CC)CCCOC(=O)C1(c2ccccc2)CCCC1 was read as Dynein cargo inh 0.322, Beta2AR agonist -0.4, TLR9-MyD88 block 5.2, TLR4 MyD88 comp 4.1, ABHD5 PLIN5 PPI 6.2 and NOD2-RIPK2 inh -2.7.
COc1ccc(NC(=O)C(c2ccccc2)n2c(=O)c(-c3ccco3)nc3ccccc32)cc1 (configuration not stated) was read as ABHD5 PLIN5 PPI 23.3*, NOD2-RIPK2 inh -8.4, ABHD5 PLIN5 conf 32.7* and HNF4 split-luc 11.4.
For CN(C)CCCN(C(=O)COc1ccc(Cl)cc1)c1nc2ccc(F)cc2s1 the results were Dynein cargo inh -0.598, Beta2AR agonist 2.5, TLR9-MyD88 block 5.8, TLR4 MyD88 comp 4.4, ABHD5 PLIN5 PPI 27.4*, NOD2-RIPK2 inh 6.9, ABHD5 PLIN5 conf 12.7 and HNF4 split-luc 3.4.
Cc1ccc(/C=C/C(=O)N2CCc3ccccc32)o1 was read as Dynein cargo inh -0.129, Beta2AR agonist -0.7, TLR9-MyD88 block -1.7, TLR4 MyD88 comp -12.2, ABHD5 PLIN5 PPI 24.3*, NOD2-RIPK2 inh 1.2, ABHD5 PLIN5 conf 16.4 and HNF4 split-luc 50.2*.
For C[N+](=O)C1C(=O)Nc2ccccc21 (configuration not stated) the results were ABHD5 PLIN5 PPI 6.8 and NOD2-RIPK2 inh 3.7.
`Cc1ccc(C(=O)/C=C/c2ccc3ncccc3c2)cc1` gave Beta2AR agonist -3.1, TLR9-MyD88 block -12.7, ABHD5 PLIN5 PPI 37.6*, NOD2-RIPK2 inh 4.2, ABHD5 PLIN5 conf 78.0* and HNF4 split-luc 78.2*.
For Cc1[nH]c(=O)[nH]c(=O)c1NC(=O)c1ccccc1[N+](=O)[O-] the results were TLR9-MyD88 block 2.2, ABHD5 PLIN5 PPI 1.2 and NOD2-RIPK2 inh -4.3.
Screening COc1cc(/C=C(\C#N)C(=O)NC2CCCCC2C)ccc1OS(=O)(=O)c1ccc(C)cc1 (configuration not stated) returned Dynein cargo inh -1.97, Beta2AR agonist 12.2, TLR9-MyD88 block -4.3, TLR4 MyD88 comp 7.8, ABHD5 PLIN5 PPI 37.6*, NOD2-RIPK2 inh 1.2, ABHD5 PLIN5 conf 66.6* and HNF4 split-luc 48.8*.
`COc1cccc(NC(=O)COc2coc(CN3CCN(c4ccccc4)CC3)cc2=O)c1` gave Beta2AR agonist 3.1, TLR9-MyD88 block -6.8, ABHD5 PLIN5 PPI 24.8*, NOD2-RIPK2 inh 5.3, ABHD5 PLIN5 conf 6.5 and HNF4 split-luc 0.6.
Screening CC(=O)Nc1ccc(S(=O)(=O)NCc2nc(-c3ccccc3Cl)no2)cc1 returned Beta2AR agonist -4.2, TLR9-MyD88 block 2.5, ABHD5 PLIN5 PPI 3.5 and NOD2-RIPK2 inh 2.2.
For NS(=O)(=O)c1ccc(CNC(=O)CNC(=O)c2ccc(F)cc2)cc1 the results were Beta2AR agonist -7.2, TLR9-MyD88 block -10.8, ABHD5 PLIN5 PPI -10.8 and NOD2-RIPK2 inh 8.9.
